{
  "source": "the M2OR odorant receptor database",
  "data": [
    {"molecular_target": "T1, OR1A1 (Homo sapiens) (UniProt Q9P1Q5)", "T1 sequence (whole entry)": "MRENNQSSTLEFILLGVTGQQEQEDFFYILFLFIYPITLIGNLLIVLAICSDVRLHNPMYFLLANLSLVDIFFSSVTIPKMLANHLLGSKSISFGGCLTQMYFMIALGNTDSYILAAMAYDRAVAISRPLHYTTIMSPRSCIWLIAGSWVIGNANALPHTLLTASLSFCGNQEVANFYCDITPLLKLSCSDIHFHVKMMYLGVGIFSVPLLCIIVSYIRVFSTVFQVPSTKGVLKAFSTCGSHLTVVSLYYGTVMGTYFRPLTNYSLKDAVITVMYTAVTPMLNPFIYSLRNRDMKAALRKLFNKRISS", "settings": "stereoisomer not certain", "method_in_brief": "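Whether a receptor–molecule pair is responsive (active) rests on the original authors' judgment that its measured signal was statistically different from baseline. Pairs without that judgment are non-responsive (inactive). Sources used varied assay methods, commonly transient luciferase assays in mammalian cell lines.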", "values": [
      {"smiles": "CCOC(=O)C(C)CC", "note": "(stereo unspecified)", "odorant receptor agonist call": "inactive"},
      {"smiles": "CCOC(=O)C1CCCCC1", "odorant receptor agonist call": "active"},
      {"smiles": "CCCCCCCCC1CCC(=O)O1", "note": "(stereo unspecified)", "odorant receptor agonist call": "inactive"},
      {"smiles": "CSSc1ccoc1C", "odorant receptor agonist call": "inactive"},
      {"smiles": "COC(=O)Cc1ccccc1C", "odorant receptor agonist call": "active"},
      {"smiles": "CC(=O)C(C)O", "note": "(stereo unspecified)", "odorant receptor agonist call": "inactive"},
      {"smiles": "CCOC(C)=O", "odorant receptor agonist call": "inactive"},
      {"smiles": "CC1=CCC2CC1C2(C)C", "note": "(stereo unspecified)", "odorant receptor agonist call": "inactive"},
      {"smiles": "CSCCCO", "odorant receptor agonist call": "inactive"},
      {"smiles": "CC(C)(S)CCOC=O", "odorant receptor agonist call": "inactive"},
      {"smiles": "CCCCCCCCCC(=O)OCC", "odorant receptor agonist call": "inactive"},
      {"smiles": "CC(=O)Oc1ccccc1", "odorant receptor agonist call": "inactive"},
      {"smiles": "CCC=CCCC=CCO", "odorant receptor agonist call": "inactive"},
      {"smiles": "CCCCCCCC(=O)OCC", "odorant receptor agonist call": "inactive"},
      {"smiles": "CCO", "odorant receptor agonist call": "inactive"},
      {"smiles": "CC=O", "odorant receptor agonist call": "inactive"},
      {"smiles": "CCOC(=O)CCC(C)C", "odorant receptor agonist call": "inactive"},
      {"smiles": "Cc1c[nH]c2ccccc12", "odorant receptor agonist call": "inactive"},
      {"smiles": "O=C([O-])CCC(=O)[O-].[H+].[H+]", "odorant receptor agonist call": "inactive"},
      {"smiles": "CC(=O)C(C)C(C)=O", "odorant receptor agonist call": "inactive"},
      {"smiles": "CC(=O)c1cnccn1", "odorant receptor agonist call": "inactive"},
      {"smiles": "CCCCCO", "odorant receptor agonist call": "inactive"},
      {"smiles": "CCCCCCCCCO", "odorant receptor agonist call": "inactive"},
      {"smiles": "COC1=C(C)OC(C)C1=O", "note": "(stereo unspecified)", "odorant receptor agonist call": "inactive"},
      {"smiles": "CCC=O", "odorant receptor agonist call": "inactive"},
      {"smiles": "CCCCCCCC1CCC(=O)O1", "note": "(stereo unspecified)", "odorant receptor agonist call": "inactive"},
      {"smiles": "CC(=O)c1ccc(C)cc1", "odorant receptor agonist call": "inactive"},
      {"smiles": "CCCC(O)CC(=O)OCC", "note": "(stereo unspecified)", "odorant receptor agonist call": "inactive"},
      {"smiles": "CCCCCCO", "odorant receptor agonist call": "inactive"},
      {"smiles": "CCCCCCCCCCO", "odorant receptor agonist call": "active"},
      {"smiles": "CC(C)CCCCCCCCCCC=O", "odorant receptor agonist call": "inactive"},
      {"smiles": "CC(C)=CCCC(C)=CC#N", "odorant receptor agonist call": "inactive"},
      {"smiles": "CCCCC(=O)CC", "odorant receptor agonist call": "active"},
      {"smiles": "CCCCC(C)CCC(=O)O", "note": "(stereo unspecified)", "odorant receptor agonist call": "inactive"},
      {"smiles": "C=C(C)C1CC=C(C)CC1", "note": "(stereo unspecified)", "odorant receptor agonist call": "active"},
      {"smiles": "CC(=O)CCc1ccc(O)cc1", "odorant receptor agonist call": "inactive"}
    ]}
  ]
}
